From paper PMC6543826 (Bioorganic chemistry, 2018) come the findings set out here.

Like-named read-outs stand apart in the source and are kept apart here.

One assay has as its target ERK2 (Rattus norvegicus, UniProt P63086). Nature of the assay: in vitro radioactive kinase assay, Ets-1 phosphorylation by ERK2. The class given is biochemical. Conditions: 100 μM ATP /10mM Ets-1. In short, it runs like this: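 Activated rat ERK2 (2 nM) was tested with His-Ets-1 (1–138) at 28–30 °C in HEPES pH 7.5 buffer with 11 mM MgCl2, BSA and 5% DMSO. Reactions were started with [γ-32P]ATP (10 or 100 μM).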

Another assay deals with NCI-H322M. Nature of the assay: cells. The class given is cell-based. Particulars: 10^−5 M, 48 h.
Another assay relates to SK-OV-3. Nature of the assay: cells. In kind it is cell-based. Conditions: SK-OV-3, 10^−5 M, 48 h.
A further assay relates to NCI-H226. Nature of the assay: cells. In kind it is cell-based. Conditions: NCI-H226, 10^−5 M, 48 h.
For another assay, the system named is IGROV1. Nature of the assay: cells. In kind it is cell-based. Conditions: IGROV1, 10^−5 M, 48 h.
The test system of a further assay is NCI-H460. As to the kind of experiment: cells. In kind it is cell-based. Conditions: NCI-H460, 10^−5 M, 48 h.
Assay [1] deals with NCI-60 panel of tumor cell lines. Particulars: average over tested NCI-60 cell lines, 10^−5 M (10 μM), 48 h.
For another assay, the system named is RPMI-8226. Nature of the assay: cells. In kind it is cell-based. Particulars: RPMI-8226, 10^−5 M, 48 h.
The next assay relates to U251. As to the kind of experiment: cells. In kind it is cell-based. Particulars: U251, 10^−5 M, 48 h.
The subject of a further assay is HCT-15. As to the kind of experiment: cells. The class given is cell-based. Particulars: HCT-15, 10^−5 M, 48 h.
The test system of another assay is SK-MEL-5. Nature of the assay: cells. The class given is cell-based. Particulars: SK-MEL-5, 10^−5 M, 48 h.
In another assay the test system is NCI-H522. As to the kind of experiment: cells. The class given is cell-based. Particulars: NCI-H522, 10^−5 M, 48 h.
The subject of another assay is OVCAR-3. As to the kind of experiment: cells. The class given is cell-based. Particulars: OVCAR-3, 10^−5 M, 48 h.
Another assay relates to ACHN. Nature of the assay: cells. In kind it is cell-based. Particulars: 10^−5 M, 48 h.
The next assay relates to HCC-2998. Nature of the assay: cells. Conditions: HCC-2998, 10^−5 M, 48 h. In kind it is cell-based.
For another assay, the system named is UACC-62. As to the kind of experiment: cells. In kind it is cell-based. Conditions: UACC-62, 10^−5 M, 48 h.
For a further assay, the system named is SW-620. As to the kind of experiment: cells. The class given is cell-based. Particulars: SW-620, 10^−5 M, 48 h.
For another assay, the system named is SN12C. As to the kind of experiment: cells. Particulars: 10^−5 M, 48 h. The class given is cell-based.
For another assay, the system named is HL-60 (TB). As to the kind of experiment: cells. The class given is cell-based. Particulars: HL-60(TB), 10^−5 M, 48 h.
Another assay has as its system SF-539. Nature of the assay: cells. In kind it is cell-based. Conditions: SF-539, 10^−5 M, 48 h.
Another assay relates to MALME-3M. Nature of the assay: cells. In kind it is cell-based. Particulars: MALME-3M, 10^−5 M, 48 h.
The test system of the next assay is SNB-19. Nature of the assay: cells. The class given is cell-based. Conditions: SNB-19, 10^−5 M, 48 h.
In a further assay the test system is T-47D. As to the kind of experiment: cells. The class given is cell-based. Conditions: T-47D, 10^−5 M, 48 h.
Another assay relates to CCRF-CEM. As to the kind of experiment: cells. The class given is cell-based. Particulars: 10^−5 M, 48 h.
Another assay concerns MOLT-4. Nature of the assay: cells. In kind it is cell-based. Particulars: MOLT-4, 10^−5 M, 48 h.
The test system of another assay is KM 12. Nature of the assay: cells. In kind it is cell-based. Conditions: KM 12, 10^−5 M, 48 h.
The subject of the next assay is SK-MEL-2. Nature of the assay: cells. In kind it is cell-based. Conditions: SK-MEL-2, 10^−5 M, 48 h.
A further assay deals with MDA-MB-435. As to the kind of experiment: cells. The class given is cell-based. Particulars: MDA-MB-435, 10^−5 M, 48 h.
Another assay has as its system DU-145. As to the kind of experiment: cells. The class given is cell-based. Conditions: DU-145, 10^−5 M, 48 h.
The test system of another assay is SF-268. As to the kind of experiment: cells. Particulars: SF-268, 10^−5 M, 48 h. The class given is cell-based.
The test system of another assay is PC-3. Nature of the assay: cells. Particulars: PC-3, 10^−5 M, 48 h. The class given is cell-based.
A further assay relates to UO-31. Nature of the assay: cells. The class given is cell-based. Particulars: UO-31, 10^−5 M, 48 h.
The subject of the next assay is HOP-92. Nature of the assay: cells. In kind it is cell-based. Conditions: HOP-92, 10^−5 M, 48 h.
The next assay deals with MDA-MB-468. As to the kind of experiment: cells. Particulars: MDA-MB-468, 10^−5 M, 48 h. In kind it is cell-based.
The next assay relates to A549/ATCC. Nature of the assay: cells. Particulars: A549/ATCC, 10^−5 M, 48 h. In kind it is cell-based.
In the next assay the test system is HOP-62. Nature of the assay: cells. In kind it is cell-based. Conditions: HOP-62, 10^−5 M, 48 h.
A further assay relates to SF-295. As to the kind of experiment: cells. The class given is cell-based. Particulars: SF-295, 10^−5 M, 48 h.
In the next assay the test system is RXF 393. As to the kind of experiment: cells. In kind it is cell-based. Conditions: RXF 393, 10^−5 M, 48 h.
In another assay the test system is LOX IMVI. Nature of the assay: cells. Particulars: 10^−5 M, 48 h. In kind it is cell-based.
A further assay relates to OVCAR-4. As to the kind of experiment: cells. The class given is cell-based. Conditions: OVCAR-4, 10^−5 M, 48 h.
For another assay, the system named is M14. As to the kind of experiment: cells. Particulars: M14, 10^−5 M, 48 h. The class given is cell-based.
The next assay concerns SR. Nature of the assay: cells. Particulars: 10^−5 M, 48 h. In kind it is cell-based.
The subject of a further assay is K-562. Nature of the assay: cells. In kind it is cell-based. Particulars: K-562, 10^−5 M, 48 h.
The subject of a further assay is HT29. As to the kind of experiment: cells. In kind it is cell-based. Conditions: HT29, 10^−5 M, 48 h.
The subject of a further assay is SK-MEL-28. As to the kind of experiment: cells. The class given is cell-based. Conditions: SK-MEL-28, 10^−5 M, 48 h.
A further assay relates to OVCAR-8. As to the kind of experiment: cells. In kind it is cell-based. Particulars: OVCAR-8, 10^−5 M, 48 h.
The subject of a further assay is OVCAR-5. As to the kind of experiment: cells. Particulars: OVCAR-5, 10^−5 M, 48 h. In kind it is cell-based.
The next assay concerns MCF7. Nature of the assay: cells. In kind it is cell-based. Particulars: MCF7, 10^−5 M, 48 h.
Another assay relates to HCT-116. Nature of the assay: cells. The class given is cell-based. Particulars: HCT-116, 10^−5 M, 48 h.
Another assay relates to SNB-75. As to the kind of experiment: cells. Particulars: SNB-75, 10^−5 M, 48 h. The class given is cell-based.
The subject of another assay is NCI-H23. Nature of the assay: cells. The class given is cell-based. Particulars: NCI-H23, 10^−5 M, 48 h.
For the next assay, the system named is BT-549. As to the kind of experiment: cells. In kind it is cell-based. Particulars: BT-549, 10^−5 M, 48 h.
The mark [2] stands for this setting: ERK2 IC50 at 100 μM ATP /10mM Ets-1, Table 4.

Sequence of ERK2 (P63086 whole entry): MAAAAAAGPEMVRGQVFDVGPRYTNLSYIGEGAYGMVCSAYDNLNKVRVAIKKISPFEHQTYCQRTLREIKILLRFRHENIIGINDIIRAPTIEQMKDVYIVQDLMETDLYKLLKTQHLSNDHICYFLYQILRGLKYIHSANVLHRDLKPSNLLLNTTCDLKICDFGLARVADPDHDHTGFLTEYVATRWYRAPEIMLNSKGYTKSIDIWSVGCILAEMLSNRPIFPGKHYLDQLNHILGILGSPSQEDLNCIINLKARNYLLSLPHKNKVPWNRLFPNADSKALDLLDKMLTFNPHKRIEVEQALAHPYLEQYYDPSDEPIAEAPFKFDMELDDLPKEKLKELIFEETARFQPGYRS

Turning to `O=C1c2ccccc2C(=O)c2c1oc1c2c(=O)[nH]c2ccc(Br)cc21` [3c, 2-Bromonaphtho[2′,3′:4,5]furo[3,2-c]quinoline-6,7,12(5H)-trione], at ERK2 (setting [2]), the IC50 was above 100 µM.

As for `Cc1ccc2[nH]c(=O)c3c4c(oc3c2c1)C(=O)c1ccccc1C4=O` [3d, 2-Methylnaphtho[2′,3′:4,5]furo[3,2-c]quinoline-6,7,12(5H)-trione], the IC50 on ERK2 (setting [2]) turned out to be 59 ± 8.2 µM.

`CCn1c(=O)c2c(=O)c3c4c(oc3oc2c2ccccc21)C(=O)c1ccccc1C4=O` [5b, 5-Ethyl-5H-naphthalen[2″,3″:4′,5′]furo[3′,2′:4′,5,6]pyrano[3,2-c]quinoline-6,7,8,13-tetraone]: the “Growth percent (G%)” value is recorded as 97.72% in the assay on NCI-H322M; 102.05% with SK-OV-3; 99.44% with NCI-H226; 68.31% with IGROV1; 83.68% with NCI-H460; 33.49% with RPMI-8226. Also, the “Growth percent (G%)” value with U251 is on record as 57.67%; in the assay on HCT-15 it was 79.63%; with SK-MEL-5, 67.42%; in the assay with NCI-H522 it was 65.5%; in the assay on OVCAR-3, −16.31%; with ACHN it was 79.61%. In addition, the “Growth percent (G%)” value with HCC-2998 is listed as 100.59%; in the assay with UACC-62, 63.95%; with SW-620, 73.47%; in the assay on SN12C, 106.07%; in the assay on HL-60 (TB), −18.8%; in the assay with SF-539 it was 89.92%. Moreover, the “Growth percent (G%)” value in the assay on MALME-3M is reported as 112.5%; in the assay with SNB-19 it was 90.17%; in the assay on T-47D, 85.06%; in the assay on CCRF-CEM it was 2.47%; in the assay on MOLT-4, −24.49%; in the assay on KM 12, 86.61%. The “Growth percent (G%)” value with SK-MEL-2 came out at 79.89%; in the assay on MDA-MB-435, 95.88%; in the assay on DU-145, 42.4%; in the assay on SF-268, 84.32%; with PC-3 it was 81.82%; with UO-31, 112.5%. Besides, the “Growth percent (G%)” value is on record as 50.81% in the assay on HOP-92; −9.96% in the assay with MDA-MB-468; 82.36% in the assay on A549/ATCC; 80.29% in the assay on HOP-62; 95.07% in the assay with SF-295; 72.63% in the assay on RXF 393. The “Growth percent (G%)” value was 32.39% in the assay with LOX IMVI; −99.52% in the assay with OVCAR-4; 89.81% in the assay on M14; 80.76% in the assay on SR; 28.57% with K-562; 63.02% with HT29. Also, the “Growth percent (G%)” value was 106.96% with SK-MEL-28; 10.25% with OVCAR-8; 117.77% in the assay with OVCAR-5; 92.37% in the assay with MCF7; 34.6% in the assay with HCT-116; 119.73% in the assay with SNB-75. The “Growth percent (G%)” value worked out at 66.79% in the assay with NCI-H23 and 93.67% in the assay on BT-549. Also, in [1], the “Average G%” value stood at 65.81%. Further, at ERK2 (read-out: ERK2 IC50 at 100 μM ATP /10mM Ets-1, Table 4), the IC50 was 8.3 ± 1.5 µM.
